Here are results for 14 molecules from PubChem BioAssay.

Experiment [1] can be described thus: reducers of endogenous Her2 protein level, primary screen, SKBR3 breast tumor cells, AlphaScreen, ATP viability (AID 461;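 active means Her2 level under about 52% in both replicate screens, with viability over 70% of control, limit read from the data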;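 on Her2 level: lower value means less Her2 protein in the cells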;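 on viability: percent of carrier control wells set as 100% viability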). The following applies: 18-24 h, measured here: SKBR3 viability, ATP luminescence, at 10 µM.
Experiment [2] concerns the target Receptor tyrosine-protein kinase erbB-2 (Homo sapiens) (UniProt P04626). The description is as above. As to conditions: 18-24 h, at 10 µM, stronger effect = lower value.
The nature of experiment [3]: SK-BR-3 cell growth inhibitors, pilot screen, 24 h, human (AID 572;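 active means viability at or below 10% of carrier control in both of two separate runs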;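 further: compound exposure lasted between 18 and 24 h rather than exactly 24 h; 100% = carrier-treated control wells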). The following applies: SK-BR-3 viability, CellTiter-Glo luminescence, at 10 µM, stronger effect = lower value. A general note: ATP-based viability assays read luminescence as a measure of living cells.
A short description of experiment [4]: HUVEC growth inhibition – cell-based, human, primary screen (AID 575;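 active means viability at or below 30% in both replicate assays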;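 further: 100% = median of untreated cell wells with 0.1% DMSO on each plate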). The following applies: HUVEC proliferation, CellTiter-Glo luminescence, 72 h; at 10 µM; stronger effect = lower value. The gist of the method: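 Timing: 72 h treatment at 37 °C; material: HUVEC primary cells; technique: CellTiter-Glo luminescence measuring cellular ATP; controls: vehicle and MePR control wells; measure: percent of median DMSO-control luminescence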

Experiment [5] in a line: growth inhibitors of H69AR lung tumor, primary screen, human, duplicate replicates (AID 580;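 active means viability at or under a set limit in both replicates, limit being median viability minus 3 SD, cut at about 48% in these data, passing the limit was not always enough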;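 further: 100% = mean luminescence of untreated wells and 0% = no signal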). The following applies: H69AR lung tumor cells viability, ATP luminescence, 72 h; at 10 µM; stronger effect = lower value.
The nature of experiment [6]: reversal of MRP1-mediated doxorubicin resistance, pilot screen, H69AR cells, doxorubicin co-treatment (AID 601;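 active means viability loss from added drug above about 55%, and viability with drug at most 40%, in both replicates, limit read from the data, passing the limit was not always enough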). The following applies: CellTiter-Glo, 72 h, at 10 µM; for differential viability (reversal): stronger effect = higher value.
Experiment [7] can be described thus: 384-well plate pilot, post-Golgi transport modulator project, inhibition of yeast transport mutant growth (AID 636; in the data active means inhibition above about 31%). As to conditions: absorbance 615 nm, about 18 h, stronger effect = higher value.
Experiment [8] in a line: growth suppression of yeast trafficking mutant, preliminary HTS, modulators of trafficking downstream of Golgi apparatus project, 1536-format plate, OD 615 nm (AID 637). As to conditions: yeast transport mutant growth, absorbance 615 nm, 18 h; stronger effect = higher value.
Setting [9] is: H69AR cells + 2 uM doxorubicin, measured here: viability with 2 uM doxorubicin, stronger effect = lower value.
The mark [10] stands for this setting: H69AR cells, compound alone cytotoxicity.

Activity calls are given as the source filed them. Unless noted, no stated cut-off is given here; in the data, active means inhibition above about 30%; inactive means the rest.

Sequence of Receptor tyrosine-protein kinase erbB-2 (Homo sapiens) (P04626 whole entry, looked up): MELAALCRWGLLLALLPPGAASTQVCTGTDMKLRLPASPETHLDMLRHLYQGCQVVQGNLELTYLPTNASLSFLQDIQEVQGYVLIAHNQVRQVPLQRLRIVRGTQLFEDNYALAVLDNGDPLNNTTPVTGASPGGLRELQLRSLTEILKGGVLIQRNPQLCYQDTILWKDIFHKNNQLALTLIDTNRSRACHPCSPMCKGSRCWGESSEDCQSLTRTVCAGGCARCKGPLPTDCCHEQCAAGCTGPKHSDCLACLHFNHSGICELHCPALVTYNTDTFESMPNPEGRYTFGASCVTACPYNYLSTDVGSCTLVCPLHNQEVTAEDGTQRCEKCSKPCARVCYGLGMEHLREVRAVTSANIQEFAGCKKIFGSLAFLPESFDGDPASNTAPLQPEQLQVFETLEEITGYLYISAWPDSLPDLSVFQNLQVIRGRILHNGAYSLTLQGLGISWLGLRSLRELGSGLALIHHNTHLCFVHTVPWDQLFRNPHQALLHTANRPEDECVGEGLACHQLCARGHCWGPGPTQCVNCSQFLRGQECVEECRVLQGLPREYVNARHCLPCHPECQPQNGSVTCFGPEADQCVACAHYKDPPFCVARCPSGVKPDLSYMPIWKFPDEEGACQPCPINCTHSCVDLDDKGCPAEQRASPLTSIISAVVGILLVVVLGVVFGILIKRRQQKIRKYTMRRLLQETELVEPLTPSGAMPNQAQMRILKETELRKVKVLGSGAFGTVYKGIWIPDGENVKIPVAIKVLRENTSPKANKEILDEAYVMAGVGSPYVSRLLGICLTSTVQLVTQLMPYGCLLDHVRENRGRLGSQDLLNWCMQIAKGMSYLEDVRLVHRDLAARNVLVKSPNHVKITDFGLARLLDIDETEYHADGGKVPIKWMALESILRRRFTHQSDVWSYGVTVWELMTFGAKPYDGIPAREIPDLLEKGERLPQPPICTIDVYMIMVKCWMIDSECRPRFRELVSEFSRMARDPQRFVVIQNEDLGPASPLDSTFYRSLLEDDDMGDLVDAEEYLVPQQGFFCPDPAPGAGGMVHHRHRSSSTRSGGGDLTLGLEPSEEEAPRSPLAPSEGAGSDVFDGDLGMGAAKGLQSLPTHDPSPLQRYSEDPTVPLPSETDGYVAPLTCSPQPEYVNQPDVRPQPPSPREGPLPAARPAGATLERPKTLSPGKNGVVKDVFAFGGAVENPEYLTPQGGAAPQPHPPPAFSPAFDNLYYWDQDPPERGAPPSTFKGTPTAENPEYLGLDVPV

What is called viability is a read-out of living cells in per cent, often relative to untreated cells. A word on the inhibition: it is the relative decrease from the control value, in per cent. Take `COc1ccc(C2CC(=O)C3=C(C2)Nc2ccccc2N(C(=O)C2CC2)C3c2cccnc2)cc1OC` (stereo not given): the viability in experiment [1] was 99.5%; in experiment [3], 99.5% (inactive); in experiment [4], 89% (inactive); in experiment [5] it was 97.9% (inactive); in experiment [6] (setting [9]), 96.1%; in experiment [6] (setting [10]) it was 97.9%. In addition, the Her2 level in experiment [2] was 96.5% (inactive). Also, the differential viability (reversal) in experiment [6] (H69AR cells + 2 uM doxorubicin) was 1.81% (inactive). Further, the inhibition in experiment [7] was -0.79% (inactive); in experiment [8], -1.67% (inactive).
With `O=C(c1ccccc1Br)N1CCN(c2ccccc2)CC1`, the viability in experiment [1] was 85%; in experiment [3], 85% (inactive); in experiment [4], 93.6% (inactive); in experiment [5], 102% (inactive); in experiment [6] (setting [9]), 88.9%; in experiment [6] (setting [10]) it was 102%. Moreover, the Her2 level in experiment [2] is 83.5% (inactive). The differential viability (reversal) in experiment [6] (H69AR cells + 2 uM doxorubicin) is 12.9% (inactive). For the same molecule, the inhibition in experiment [7] is -8.22% (inactive); in experiment [8], -4.76% (inactive).
With `Cc1ccccc1-c1nc(CN2CCC(C(=O)NCc3cccnc3)CC2)c(C)o1`, the viability is 88.5% in experiment [1]; 88.5% (inactive) in experiment [3]; 85.7% (inactive) in experiment [4]; 87.1% (inactive) in experiment [5]; 86.3% in experiment [6] (setting [9]); 87.1% in experiment [6] (setting [10]). Further, the Her2 level in experiment [2] is 82.5% (inactive). In addition, in experiment [6] (H69AR cells + 2 uM doxorubicin), the differential viability (reversal) is 0.825% (inactive). Besides, the inhibition in experiment [7] was -1.71% (inactive); in experiment [8], 0% (inactive).
Turning to `CCOC(=O)C1CCN(c2c(N3CCCCCC3)c(=O)c2=O)CC1`, the viability in experiment [1] was 97%; in experiment [3], 97% (inactive); in experiment [4] it was 87.9% (inactive); in experiment [5] it was 98% (inactive); in experiment [6] (setting [9]) it was 97.1%; in experiment [6] (setting [10]), 98%. Further, the Her2 level in experiment [2] is 100% (inactive). The differential viability (reversal) in experiment [6] (H69AR cells + 2 uM doxorubicin) was 0.92% (inactive). In addition, the inhibition was -1.67% (inactive) in experiment [7] and -0.33% (inactive) in experiment [8].
For the molecule `O=C1CC(c2cccs2)CC2=C1C(c1ccccc1)n1ncnc1N2` (stereo not given), the viability in experiment [1] was 105%; in experiment [3], 105% (inactive); in experiment [4], 100% (inactive); in experiment [5] it was 93.8% (inactive); in experiment [6] (setting [9]), 99.2%; in experiment [6] (setting [10]), 93.8%. Besides, the Her2 level in experiment [2] was 104% (inactive). In addition, in experiment [6] (H69AR cells + 2 uM doxorubicin), the differential viability (reversal) was -5.41% (inactive). In addition, the inhibition in experiment [7] is -4.53% (inactive); in experiment [8] it was -2.3% (inactive).
Take `O=C1CC(c2ccc(S(=O)(=O)N3CCN(c4ccccc4)CC3)cc2)CN1` (stereo not given): the viability was 96% in experiment [1]; 96% (inactive) in experiment [3]; 93% (inactive) in experiment [4]; 96.4% (inactive) in experiment [5]; 94.6% in experiment [6] (setting [9]); 96.4% in experiment [6] (setting [10]). For the same molecule, the Her2 level in experiment [2] is 90% (inactive). Also, in experiment [6] (H69AR cells + 2 uM doxorubicin), the differential viability (reversal) was 1.82% (inactive). Moreover, the inhibition is -7.3% (inactive) in experiment [7] and -10% (inactive) in experiment [8].
For the molecule `CCOC(=O)c1c(C)oc2ccc(O)c(CN3CCCCC3)c12`, the viability in experiment [1] was 87.5%; in experiment [3], 87.5% (inactive); in experiment [4], 90.2% (inactive); in experiment [5], 86.9% (inactive); in experiment [6] (setting [9]), 90.7%; in experiment [6] (setting [10]), 86.9%. Further, the Her2 level in experiment [2] was 79.5% (inactive). In addition, in experiment [6] (H69AR cells + 2 uM doxorubicin), the differential viability (reversal) is -3.83% (inactive). Besides, the results for the inhibition in experiment [7] and in experiment [8] were -1.84% (inactive) and 2.22% (inactive), respectively.
As for `CCN(CC)S(=O)(=O)c1ccc(Br)c(OC)c1`, the viability in experiment [1] is 106%; in experiment [3] it was 106% (inactive); in experiment [4], 90.4% (inactive); in experiment [5], 96.3% (inactive); in experiment [6] (setting [9]), 91.3%; in experiment [6] (setting [10]) it was 96.3%. Also, the Her2 level in experiment [2] was 84% (inactive). The differential viability (reversal) in experiment [6] (H69AR cells + 2 uM doxorubicin) was 5.01% (inactive). Further, the inhibition in experiment [7] is -6.89% (inactive); in experiment [8] it was -2.13% (inactive).
On to `CCCN1CCN(CCCNC(=O)Cn2nc(-c3ccc(Cl)cc3)ccc2=O)CC1`, for which the viability is 86% in experiment [1]; 86% (inactive) in experiment [3]; 104% (inactive) in experiment [4]; 101% (inactive) in experiment [5]; 90.6% in experiment [6] (setting [9]); 101% in experiment [6] (setting [10]). The Her2 level in experiment [2] was 93.5% (inactive). The differential viability (reversal) in experiment [6] (H69AR cells + 2 uM doxorubicin) is 10.3% (inactive). In addition, the inhibition in experiment [7] is -2.76% (inactive); in experiment [8], 2.42% (inactive).
With `Nc1nonc1N1CCCCC1`, the viability in experiment [1] is 85.5%; in experiment [3], 85.5% (inactive); in experiment [4] it was 106% (inactive); in experiment [5] it was 99.1% (inactive); in experiment [6] (setting [9]), 87.6%; in experiment [6] (setting [10]), 99.1%. Moreover, in experiment [2], the Her2 level was 152% (inactive). The differential viability (reversal) in experiment [6] (H69AR cells + 2 uM doxorubicin) was 11.5% (inactive). Besides, the inhibition in experiment [7] was -3.51% (inactive); in experiment [8] it was -7.33% (inactive).
As for `C(=C\c1ccccc1)/CN1CCN(Cc2ccc3c(c2)OCCO3)CC1`, the viability was 85% in experiment [1]; 85% (inactive) in experiment [3]; 105% (inactive) in experiment [4]; 93% (inactive) in experiment [5]; 88.6% in experiment [6] (setting [9]); 93% in experiment [6] (setting [10]). Besides, the Her2 level in experiment [2] was 91.5% (inactive). Moreover, in experiment [6] (H69AR cells + 2 uM doxorubicin), the differential viability (reversal) is 4.42% (inactive). For the same molecule, the inhibition in experiment [7] is -3.77% (inactive); in experiment [8] it was 1.15% (inactive).
Take `Cc1ccc(C)c(NC(=O)c2ccc3c(c2)N(Cc2ccc(F)cc2)C(=O)CS3=O)c1` (stereo not given): the viability in experiment [1] was 85.5%; in experiment [3], 85.5% (inactive); in experiment [4], 95.2% (inactive); in experiment [5], 97.1% (inactive); in experiment [6] (setting [9]), 93.1%; in experiment [6] (setting [10]) it was 97.1%. Moreover, in experiment [2], the Her2 level is 102% (inactive). In addition, the differential viability (reversal) in experiment [6] (H69AR cells + 2 uM doxorubicin) is 3.96% (inactive). Further, the inhibition in experiment [7] is -1.6% (inactive); in experiment [8], -0.66% (inactive).
For `Cc1ccc(S(=O)(=O)N(CC(=O)N2CCOCC2)CC(=O)N2CCOCC2)cc1`, the viability is 104% in experiment [1]; 104% (inactive) in experiment [3]; 110% (inactive) in experiment [4]; 107% (inactive) in experiment [5]; 101% in experiment [6] (setting [9]); 107% in experiment [6] (setting [10]). For the same molecule, the Her2 level in experiment [2] is 87% (inactive). Further, the differential viability (reversal) in experiment [6] (H69AR cells + 2 uM doxorubicin) is 5.66% (inactive). In addition, the inhibition in experiment [7] is -4.87% (inactive); in experiment [8], 3.17% (inactive).
For the molecule `CCOC(=O)CSc1nc2sc(C)c(C)c2c(=O)n1C`, the viability is 104% in experiment [1]; 104% (inactive) in experiment [3]; 85.4% (inactive) in experiment [4]; 94.2% (inactive) in experiment [5]; 84.8% in experiment [6] (setting [9]); 94.2% in experiment [6] (setting [10]). For the same molecule, the Her2 level in experiment [2] is 69% (inactive). In addition, the differential viability (reversal) in experiment [6] (H69AR cells + 2 uM doxorubicin) was 9.32% (inactive). Further, the inhibition in experiment [7] is -2.34% (inactive); in experiment [8], -0.17% (inactive).
